High-throughput results: PubChem BioAssay, The Scripps Research Institute Molecular Screening Center
OXTR agonist = human OXTR agonism; 320,000 tested, 0.32% active; activation, % at 3 µM; CHO-OTR cells, Fluo-8 calcium fluorescence; normalized: DMSO 0%, oxytocin 100%; AID 2435; P30559;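 active = activation above the mean of all tested compounds plus 3 SD, cutoff set per screening run, cut at about 20% in these data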;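 also: peak over basal fluorescence ratio from a 100 s FLIPR kinetic read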
Target sequence (P30559 whole entry, looked up): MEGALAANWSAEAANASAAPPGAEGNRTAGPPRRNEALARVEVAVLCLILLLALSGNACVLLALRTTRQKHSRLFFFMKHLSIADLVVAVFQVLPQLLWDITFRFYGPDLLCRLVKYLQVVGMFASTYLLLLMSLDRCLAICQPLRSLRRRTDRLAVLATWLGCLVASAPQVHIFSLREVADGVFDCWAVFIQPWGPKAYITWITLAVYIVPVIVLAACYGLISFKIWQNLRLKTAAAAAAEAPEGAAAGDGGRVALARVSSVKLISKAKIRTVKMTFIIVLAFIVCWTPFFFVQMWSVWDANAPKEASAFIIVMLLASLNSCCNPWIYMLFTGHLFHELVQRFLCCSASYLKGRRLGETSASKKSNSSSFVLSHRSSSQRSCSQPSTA
TAAR1 ag = human TAAR1 agonism | Q96RJ0 | CHO RD-HGA16 TAAR1, Fluo-8 calcium fluorescence; vehicle wells 0%, saturating PEA agonist 100% | activation, % at 3 µM | 360,000 tested, 0.99% active | AID 624467;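 active = activation above the mean activation of all test compounds in the run plus 3 SD, cut at about 38% in these data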
Target sequence (Q96RJ0 whole entry, looked up): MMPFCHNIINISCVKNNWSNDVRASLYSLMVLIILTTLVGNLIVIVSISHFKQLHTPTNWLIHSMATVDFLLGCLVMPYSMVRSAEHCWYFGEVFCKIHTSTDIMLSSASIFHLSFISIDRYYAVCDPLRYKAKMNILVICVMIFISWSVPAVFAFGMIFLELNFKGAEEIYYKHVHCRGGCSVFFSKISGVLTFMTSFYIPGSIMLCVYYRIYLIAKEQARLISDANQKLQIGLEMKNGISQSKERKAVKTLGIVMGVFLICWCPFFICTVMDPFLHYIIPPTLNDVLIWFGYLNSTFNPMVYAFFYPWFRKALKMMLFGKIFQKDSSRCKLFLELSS
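Repeats: no replicates (n 1) | Material: CHO-derived RD-HGA16 cells with stable Gα16 and human TAAR1 | Technique: Kinetic Fluo-8 calcium fluorescence | Schedule: 17-24 h seeding, 75 min 37 °C dye, 30 min RT | Evaluation: % activation from peak over basal fluorescence ratio, DMSO-to-PEA scaled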
V1R ag counter = V1a receptor agonism, counter-screen for OXTR agonists | 320,000 tested, 0.25% active | P37288 | AID 2797 | CHO-V1R cells, Fluo-8 calcium fluorescence, agonist mode; 0% DMSO, 100% 3 nM vasopressin | activation, % at 3 µM;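 active = activation above the mean activation of all tested compounds plus 3 SD, per screening run, cut at about 20% in these data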;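 also: signal is peak over basal fluorescence ratio across a 100 second FLIPR read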
OXTR potentiate = potentiates the human oxytocin receptor response; P30559; CHO-OTR cells, Fluo-8 calcium fluorescence, potentiator mode; 0% = oxytocin EC15, 100% = EC100; activation, % at 3 µM; 320,000 tested, 0.061% active; AID 2445;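 active = activation above that plate's cutoff, the mean activation of tested compounds plus 3 SD, cut at about 6.6% in these data, passing the limit was not always enough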
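Material: CHO-OTR cells, human receptor; compound dosing: single dose, 3.0 µM nominal final compound concentration; schedule: 6 min compound pre-incubation at room temperature, 100 s kinetic read; measured by: kinetic Fluo-8 calcium fluorescence; read-out basis: % activation vs EC15 and EC100 oxytocin; controls: EC15 oxytocin alone as 0%, 75 nM oxytocin as 100%; replicates: singlicate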
TAAR1 antagonist = antagonists of human TAAR1. CHO RD-HGA16 TAAR1, Fluo-8 calcium fluorescence, antagonist. inhibition, % at 3 µM. 360,000 tested, 1.5% active;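 active = inhibition above a per-plate cutoff, the mean inhibition of test compounds on that plate plus 3 SD, cut at about 49% in these data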
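Material: CHO RD-HGA16 cells bearing hTAAR1; compound dosing: one-point dosing, 3 µM nominal final; schedule: dye loading 75 min at 37 °C, then 30 min room temperature; measured by: calcium fluorescence with Fluo-8; control set: vehicle and agonist controls; replication: n of 1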
TAAR1 ag conf = confirmation of human TAAR1 agonists | CHO RD-HGA16 TAAR1, Fluo-8 calcium fluorescence; scaled: DMSO 0%, maximal phenethylamine 100% | 2,400 tested, 82% active | activation, % at 3 µM | AID 651783 | shares compounds with TAAR1 ag;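 active = activation above a cutoff set at the run's mean compound activation plus 3 SD, cut at about 39% in these data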
Ga16 ag counter = counter-screen for TAAR1 agonists: nonselective agonists in parental cells. shares compounds with TAAR1 ag. CHO-Ga16 parental, Fluo-8 calcium fluorescence; normalized to maximal ATP response, DMSO zero. activation, % at 3 µM. 2,400 tested, 50% active. AID 651787;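 active = activation above the run cutoff, the mean activation over all tested wells plus 3 SD, cut at about 12% in these data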
TAAR1 desensitize = TAAR1 response desensitization, agonist counter-screen. shares compounds with TAAR1 ag. CHO RD-HGA16 hTAAR1, Fluo-8 calcium, beta-PEA response inhibition. inhibition, % at 3 µM. 2,400 tested, 46% active. AID 651951;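 active = inhibition above the run cutoff, the mean inhibition of all test compounds plus 3 SD, cut at about 49% in these data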;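 also: beta-PEA stimulus applied at its EC80; loss of beta-PEA calcium signal after compound pretreatment read as receptor desensitization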
Ga16 nonsel ant = nonselective Ga16 antagonist in TAAR1 agonist counter-screen. 2,400 tested, 39% active. shares compounds with TAAR1 ag. inhibition, % at 3 µM. CHO-Ga16 ATP-induced calcium, Fluo-8 fluorescence;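 active = inhibition above the plate's mean compound inhibition plus 3 SD, computed per plate, cut at about 22% in these data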
Numbers stand for hits. This is a sample that favours compounds with a hit; in the whole collection about 2.3% have one here.

How did COc1cc(/C=C(\C#N)C(=O)NCCc2ccccc2)cc(OC)c1O do in these assays?
OXTR agonist: inactive; TAAR1 ag: inactive; V1R ag counter: inactive; OXTR potentiate: inactive; TAAR1 antagonist: inactive

What do the screens show for `COc1ccccc1NCC(O)COc1ccc(C(C)(C)C)cc1` (centres undefined)?
OXTR agonist: inactive; TAAR1 ag: inactive; V1R ag counter: inactive; OXTR potentiate: inactive; TAAR1 antagonist: inactive

How did Cc1nccn1CC(=O)N/N=C/c1ccccc1O do in these assays?
OXTR agonist: inactive; TAAR1 ag: 59; V1R ag counter: inactive; OXTR potentiate: inactive; TAAR1 antagonist: inactive; TAAR1 ag conf: 63; Ga16 ag counter: inactive; TAAR1 desensitize: inactive; Ga16 nonsel ant: inactive

How did CC(=O)NC(=S)NNC(=O)CCc1ccccc1 do in these assays?
OXTR agonist: inactive; TAAR1 ag: inactive; V1R ag counter: inactive; OXTR potentiate: inactive; TAAR1 antagonist: inactive

How did CN(CC(=O)NCc1ccccc1)CC(=O)Nc1ccc(Cl)c(C(F)(F)F)c1 do in these assays?
OXTR agonist: 23; TAAR1 ag: 73; V1R ag counter: 21; OXTR potentiate: inactive; TAAR1 antagonist: inactive; TAAR1 ag conf: 82; Ga16 ag counter: 25; TAAR1 desensitize: 60; Ga16 nonsel ant: 34

How did Nc1nc(NCc2ccccc2)nc(Nc2cccc(F)c2)c1[N+](=O)[O-] do in these assays?
OXTR agonist: inactive; TAAR1 ag: inactive; V1R ag counter: inactive; OXTR potentiate: inactive; TAAR1 antagonist: inactive

Results for O=C(N[C@H](C(=O)N1CCC[C@H]1C(=O)NCCc1ccccc1Cl)C1CCCCC1)c1ccccc1 ?
TAAR1 ag: 64.5; TAAR1 antagonist: 65.9; TAAR1 ag conf: 75.7; Ga16 ag counter: inactive; TAAR1 desensitize: 85.2; Ga16 nonsel ant: inactive

Results for Cc1nnc(NC(=O)CSc2nnc(-c3ccccc3)n2C)s1 ?
OXTR agonist: inactive; TAAR1 ag: inactive; V1R ag counter: inactive; OXTR potentiate: inactive; TAAR1 antagonist: inactive

How did O=C(Nc1ccnn1C1CCN(Cc2ccc(CO)o2)CC1)c1ccccc1 do in these assays?
OXTR agonist: inactive; TAAR1 ag: inactive; V1R ag counter: inactive; OXTR potentiate: inactive; TAAR1 antagonist: inactive

Results for c1ccc(CCN2CN(CCCN3CCOCC3)c3nc4ccccc4n3C2)cc1 ?
OXTR agonist: inactive; V1R ag counter: inactive; OXTR potentiate: inactive; Ga16 ag counter: inactive; Ga16 nonsel ant: inactive

How did O=C(NNC(=S)NC(=O)c1sc2ccccc2c1Cl)c1ccc(Cl)cc1 do in these assays?
OXTR agonist: 46; TAAR1 ag: 91; V1R ag counter: 57; OXTR potentiate: inactive; TAAR1 antagonist: 50; TAAR1 ag conf: 163; Ga16 ag counter: 141; TAAR1 desensitize: 106; Ga16 nonsel ant: 103

What do the screens show for `O=C(Nc1ccccc1)Nc1ccno1`?
OXTR agonist: inactive; TAAR1 ag: 48; V1R ag counter: inactive; OXTR potentiate: inactive; TAAR1 antagonist: inactive; TAAR1 ag conf: 87; Ga16 ag counter: inactive; TAAR1 desensitize: 67; Ga16 nonsel ant: inactive

What do the screens show for `CCOC(=O)Cc1csc(NC(=O)c2ccc([N+](=O)[O-])cc2[N+](=O)[O-])n1`?
OXTR agonist: inactive; TAAR1 ag: inactive; V1R ag counter: inactive; OXTR potentiate: inactive; TAAR1 antagonist: inactive

Results for O=C(NN1C(=O)C2C(c3ccccc3)C=CC(c3ccccc3)C2C1=O)c1ccncc1 (centres undefined) ?
OXTR agonist: inactive; TAAR1 ag: 47; V1R ag counter: inactive; OXTR potentiate: inactive; TAAR1 antagonist: inactive; TAAR1 ag conf: inactive; Ga16 ag counter: 16; TAAR1 desensitize: inactive; Ga16 nonsel ant: inactive

How did CCN(c1ccccc1)S(=O)(=O)c1cc(C(=O)Nc2cccc(Cl)c2)ccc1F do in these assays?
OXTR agonist: inactive; TAAR1 ag: inactive; V1R ag counter: inactive; OXTR potentiate: inactive; TAAR1 antagonist: inactive

What do the screens show for `Cc1ccc(-n2c(=O)cc(N3CCc4ccccc4C3)[nH]c2=O)cc1`?
OXTR agonist: inactive; TAAR1 ag: 87; V1R ag counter: inactive; OXTR potentiate: inactive; TAAR1 antagonist: inactive; TAAR1 ag conf: inactive; Ga16 ag counter: inactive; TAAR1 desensitize: inactive; Ga16 nonsel ant: inactive

How did C[C@@H]1CN(C(=O)OC(C)(C)C)CCN1c1ccc(N2CCS(=O)(=O)CC2)c(C#N)c1 do in these assays?
TAAR1 ag: inactive; TAAR1 antagonist: inactive

What do the screens show for `COc1ccc(/C(C)=N/NC(=O)c2nnn(-c3nonc3N)c2-c2cccs2)cc1`?
OXTR agonist: inactive; TAAR1 ag: 46; V1R ag counter: inactive; OXTR potentiate: inactive; TAAR1 antagonist: inactive; TAAR1 ag conf: 81; Ga16 ag counter: 55; TAAR1 desensitize: inactive; Ga16 nonsel ant: inactive

What do the screens show for `Cc1nc(NC(=O)c2ccccc2)sc1-c1csc(NCCc2ccccc2)n1`?
OXTR agonist: inactive; TAAR1 ag: 64; V1R ag counter: inactive; OXTR potentiate: inactive; TAAR1 antagonist: inactive; TAAR1 ag conf: 61; Ga16 ag counter: 21; TAAR1 desensitize: 58; Ga16 nonsel ant: 34

Results for C[C@]12CCC3c4ccc(O)cc4CCC3C1CC/C2=N\N (some centres undefined) ?
OXTR agonist: inactive; TAAR1 ag: inactive; V1R ag counter: inactive; OXTR potentiate: inactive; TAAR1 antagonist: inactive

How did NC(Cc1ccc(F)cc1)c1csc(NC(=O)NC(c2ccccc2)c2ccccc2)n1 (centres undefined) do in these assays?
TAAR1 ag: 56; TAAR1 antagonist: 68; TAAR1 ag conf: inactive; Ga16 ag counter: 23; TAAR1 desensitize: inactive; Ga16 nonsel ant: 45

What do the screens show for `CCOc1ccc(NS(=O)(=O)c2ccc(C(=O)N3CC(C)OC(C)C3)cc2)cc1` (centres undefined)?
OXTR agonist: 58; TAAR1 ag: 130; V1R ag counter: 51; OXTR potentiate: inactive; TAAR1 antagonist: 79; TAAR1 ag conf: 119; Ga16 ag counter: 91; TAAR1 desensitize: 79; Ga16 nonsel ant: 40

How did COC(=O)C1=C(C)N(Cc2ccccc2C(F)(F)F)C(=NCc2ccc3c(c2)OCO3)NC1c1ccc(C(F)(F)F)cc1 (centres undefined) do in these assays?
TAAR1 ag: inactive; TAAR1 antagonist: inactive
